From PubChem BioAssay
An excerpt weighted towards active compounds, which were near 3.5% of everything screened.
PAFAH1B2 FP inh = PAFAH1B2 (human) inhibition. recombinant PAFAH1B2, FP-rhodamine activity probe, fluorescence polarization. inhibition, % at 3.39 µM. P68402. AID 492953. 1.2% of 340,000 active;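 active means inhibition above the mean of all tested compounds plus 3 SD, cut at about 24% in these data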;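 further: 0% = enzyme with DMSO and 100% = wells lacking PAFAH1B2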
pPAFAH inh = pPAFAH (human) enzyme inhibition; Q13093; recombinant pPAFAH, FP-rhodamine probe fluorescence polarization; inhibition, % at 3.39 µM; 1.5% of 330,000 active; AID 463082;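 active means inhibition above the mean inhibition across the screen plus 3 SD, cut at about 25% in these data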;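 further: inhibitors block binding of the rhodamine activity-based probe so polarization drops; 0% = enzyme with DMSO and 100% = wells lacking pPAFAH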
PAFAH2 inh = inhibitors of human PAFAH2; recombinant PAFAH2, FP-rhodamine activity probe, fluorescence polarization; inhibition, % at 3.39 µM; 0.99% of 340,000 active; AID 492956;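 active means inhibition above the mean over all tested compounds plus 3 SD, cut at about 30% in these data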;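 further: inhibitors block probe labeling of enzyme so polarization drops; 0% = enzyme with DMSO and 100% = wells lacking PAFAH2 protein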
PREPL inhibitor = inhibitors of human prolyl oligopeptidase-like enzyme PREPL; Q4J6C6; recombinant PREPL, fluorescence polarization activity-based probe; inhibition, % at 5.96 µM; 0.68% of 320,000 active; in the data active means inhibition above about 43%;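 further: 0% = enzyme with DMSO and 100% = wells lacking enzyme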
Target sequence (Q4J6C6 whole entry, looked up): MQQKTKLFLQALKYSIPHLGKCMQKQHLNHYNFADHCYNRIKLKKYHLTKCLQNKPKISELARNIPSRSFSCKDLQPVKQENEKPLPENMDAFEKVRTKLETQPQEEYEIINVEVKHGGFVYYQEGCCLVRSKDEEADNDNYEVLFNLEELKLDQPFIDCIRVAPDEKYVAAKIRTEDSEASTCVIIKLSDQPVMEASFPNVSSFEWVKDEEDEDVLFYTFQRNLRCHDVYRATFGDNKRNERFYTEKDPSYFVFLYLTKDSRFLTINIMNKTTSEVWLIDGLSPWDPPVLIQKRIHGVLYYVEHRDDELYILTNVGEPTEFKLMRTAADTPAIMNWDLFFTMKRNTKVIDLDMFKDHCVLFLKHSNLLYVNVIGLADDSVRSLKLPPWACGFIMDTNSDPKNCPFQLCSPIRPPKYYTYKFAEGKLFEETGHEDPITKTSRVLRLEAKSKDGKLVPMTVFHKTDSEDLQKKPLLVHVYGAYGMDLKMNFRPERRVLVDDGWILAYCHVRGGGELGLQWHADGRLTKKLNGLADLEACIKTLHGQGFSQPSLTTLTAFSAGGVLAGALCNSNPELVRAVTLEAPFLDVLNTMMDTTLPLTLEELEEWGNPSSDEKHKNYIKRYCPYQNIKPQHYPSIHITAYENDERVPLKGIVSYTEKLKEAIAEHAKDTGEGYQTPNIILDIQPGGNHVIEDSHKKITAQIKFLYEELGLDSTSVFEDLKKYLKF
Apaf-1 inh = inhibitors of human Apaf-1 apoptosome. inhibition, % at 20 µM. 0.71% of 330,000 active. AID 489030. O14727. reconstituted apoptosome caspase-3 activity, DEVD-Rh110 fluorescence; active means inhibition of at least 40% at 20 µM;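 further: plate controls were DMSO wells for no effect and DEVD-CHO caspase inhibitor wells for full effect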
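Material: cell-free apoptosome with Apaf-1, procaspase-3 and caspase-9; Buffer or medium: Hepes pH 7.5 with detergent and BSA; Reagent: cytochrome c trigger plus (Z-DEVD)2-Rh110 caspase-3 substrate; Times: compound with Apaf-1, dATP, procaspase-3 30 min, then 50 min reaction, room temperature; Technique: Rh110 fluorescence intensity.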
PAFAH1B3 FP inh = blocks human PAF acetylhydrolase 1B catalytic subunit 3. inhibition, % at 3.39 µM. 0.28% of 340,000 active. recombinant PAFAH1B3, FP-rhodamine probe, fluorescence polarization;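 active means inhibition above the screen-wide average of all tested compounds plus 3 SD, cut at about 25% in these data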;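 further: 0% = enzyme with DMSO only and 100% = wells lacking PAFAH1B3 protein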
pPAFAH FP conf = confirmation of human plasma PAF acetylhydrolase (pPAFAH) inhibitors; inhibition, % at 3.39 µM; shares compounds with pPAFAH inh; recombinant pPAFAH, FP-Rh probe fluorescence polarization; 72% of 2,300 active;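 active means mean inhibition of the triplicate above the hit cutoff set for the earlier primary screen, cut at about 25% in these data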;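 further: 0% = enzyme with DMSO and 100% = wells lacking pPAFAH enzyme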
* hit, by the source's call; x = no result shown.

SMILES | PAFAH1B2 FP inh | pPAFAH inh | PAFAH2 inh | PREPL inhibitor | Apaf-1 inh | PAFAH1B3 FP inh | pPAFAH FP conf
O=C(Nc1cccnc1)c1cc(-c2cccc(Br)c2)nc2ccccc12 | -2 | -5 | -21 | -6 | 21 | -5 | x
C/C(=N\NC(=O)c1cccc(S(=O)(=O)Nc2ccc(C)cc2C)c1)c1ccncc1 | 6 | x | 3 | x | 10 | 1 | x
O=C1c2ccccc2-c2c1cccc2C(=O)N1CCN(C(=O)c2ccco2)CC1 | 1 | 5 | -3 | 1 | 12 | 4 | x
CCn1c(SCC(=O)c2ccc(O)c(O)c2)nnc1-c1ccccc1 | 2 | 11 | 21 | 3 | -1 | 18 | x
O=C(NNC(=O)c1cc2ccccc2cc1O)Nc1ccccc1F | 3 | 65* | 2 | 29 | 20 | 14 | 37*
CN(Cc1cccc(F)c1)C(=O)c1cccc(S(=O)(=O)N2CCN(Cc3ccccc3)CC2)c1 | 3 | 3 | 0 | 28 | 13 | 1 | x
C[C@H](CO)N1C[C@H](C)[C@@H](CN(C)S(=O)(=O)c2cccs2)Oc2ccc(NC(=O)c3ccncc3)cc2C1=O | 5 | 3 | 2 | 1 | 8 | 4 | x
COc1ccc2[nH]c(=O)c(CN(C3CCCCC3)C(c3nnnn3Cc3ccco3)C(C)C)cc2c1 (centres undefined) | -1 | 36* | 0 | 24 | 11 | -6 | 28*
O=[N+]([O-])c1cccc(N/N=C/c2cccc(O)c2O)c1 | -2 | 60* | 8 | 27 | 14 | 17 | 66*
CCOc1c(Br)cc(CNc2ccc(N3CCN(C(C)=O)CC3)cc2)cc1OC | 8 | 21 | -5 | 20 | 7 | 3 | x
O=C(O)c1cc(N/N=C/c2ccc(N3CCOCC3)s2)ccc1Cl | 1 | 74* | 16 | 8 | 10 | 9 | 19
CC(=O)c1ccc(NC(=O)CSc2nnc(-c3ccncc3)n2C2CC2)cc1 | -3 | -2 | 1 | 6 | -14 | 5 | x
Cc1ccc(C(=O)N2CCCC(CCC(=O)N3CCN(c4ccccn4)CC3)C2)cc1C (centres undefined) | -2 | 35* | 3 | 27 | 12 | 5 | 22
O=[N+]([O-])c1ccc(N/N=C/c2cccc(O)c2O)c(S(=O)(=O)N2CCOCC2)c1 | -8 | 45* | -14 | -2 | 8 | 4 | 57*
COc1ccc(/C=N/NC(=O)c2snnc2C)c(OC)c1OC | 3 | 4 | 6 | 9 | 4 | -3 | x
CCOc1ccccc1NC(=O)C(NCC1CCCCC1)c1ccccc1 (centres undefined) | -3 | 7 | -1 | 1 | 11 | 3 | x
Cc1cc(NC(=O)Cc2cccs2)no1 | 2 | 54* | 35* | 6 | 12 | 10 | 12
CC(=O)Nc1ccc(NC(=O)CC23CC4CC(CC(C4)C2)C3)cc1 | 10 | 4 | 13 | 1 | 1 | 9 | x
Cc1cc(/C=C2\SC(=S)NC2=O)c(C)n1-c1ccc(O)cc1 | 12 | 35* | 21 | 7 | -3 | 12 | 45*
CCCCCC(=O)Nc1nc(C)c(-c2csc(Nc3cc(OC)ccc3OC)n2)s1 | 9 | 40* | 8 | 21 | -8 | 15 | 29*
Cc1oc(-c2ccc(F)cc2)cc1-c1nn2c(-c3ccoc3C)nnc2s1 | 0 | 35* | 16 | 8 | 33 | 6 | 17
Cc1ccc(C2C(/C=C3/SC(=S)NC3=O)=C(c3cccs3)Oc3ccccc32)cc1 (centres undefined) | 5 | 39* | 21 | 7 | 19 | 8 | 47*
CCOc1cc(C=O)ccc1OCC(N)=O | 2 | 2 | 1 | 11 | 22 | -1 | x
Cc1cc(C)nc(N/N=C/C2=C(N3CCOCC3)C(=C/c3ccccc3)/CC2)n1 | 2 | 65* | 3 | 16 | 21 | 4 | 82*
CCCCCC(=O)Cc1cc(O)cc2c1C(=O)Oc1cc(O)c(C(=O)O)c(CCCCC)c1O2 | x | 43* | x | 14 | 19 | x | 59*
O=C(Oc1ccc2c(-c3ccccc3)cc(=O)oc2c1)c1cccs1 | 2 | -5 | -5 | 17 | 21 | 0 | x
O=C(N/N=C/c1ccc(O)c(O)c1O)/C(=C/c1ccc([N+](=O)[O-])cc1)NC(=O)c1ccccc1 | 8 | 38* | 11 | 12 | 36 | 16 | 47*
